In the library only some 2.9% were active in any assay of this set; here they are far more common.
MEKK2wt PB1 HTS: raises or lowers MEK5 binding to wildtype human MEKK2 PB1 domain | Q9Y2U5 | bead flow cytometry, Alexa488-MEK5 binding to MEKK2 WT; actives lie on both sides | binding response (% of control), % at 10 µM | 290,000 tested, 1.1% active | AID 1531; in the data active = binding response below about 67% or above about 130%
Dynein cargo inh: dynein cargo transport inhibition; 3617.4 mouse cells, GR-EGFP nuclear translocation imaging; test concentration mostly 20 µM; stimulated with dexamethasone, 1 µM; active compounds read low; z-score, hits read low; 220,000 tested, 0.47% active;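 active = plate z-score of nuclear minus cytoplasmic receptor signal below a set negative limit, without overly bright fluorescence or cell loss, cut at about -3.5 in these data, passing the limit was not always enough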;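 also: z-score of nuclear minus cytoplasmic ring GR-EGFP intensity difference per well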
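Buffer or medium: tet-free medium with charcoal-stripped serum / Also added: dexamethasone agonist, 1.0 µM final, for 30 min / Timing: induction 48 h, compound 1 h, agonist 30 min / Measured by: high-content fluorescence imaging after fixation / Read-out: nuclear-to-cytoplasmic GR-EGFP distribution per well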
MEKK3 PB1 HTS: raises or lowers MEK5 binding to the human MEKK3 PB1 domain; Q99759; bead-based flow cytometry, Alexa488-MEK5 binding to MEKK3; actives lie on both sides; 0 = blocked by unlabeled MEK5, 100 = vehicle; binding response (% of control), % at 10 µM; 290,000 tested, 1.4% active; AID 1529;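 active = binding response more than 3 SD above or below the average of its plate-row segment, actives on both sides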;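 also: Alexa488 bead fluorescence after subtracting the streptavidin-only scavenger bead signal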
ATG4B inhibitor: ATG4B (human) cysteine protease inhibition; Q9Y4P1; ATG4B cleavage of LC3-PLA2, NBD-HPC fluorescence, 1 h; inhibition, % at 8.33 µM; 340,000 tested, 0.51% active; in the data active = inhibition above about 40%
MEKK2mut PB1 HTS: signal of MEK5 binding to mutant human MEKK2 PB1 domain; bead flow cytometry, Alexa488-MEK5 binding to MEKK2 mutant; percent response, % at 10 µM; 290,000 tested, 0.35% active; in the data active = percent response above about 24%, passing the limit was not always enough
B2AR ag: agonists of human beta-2 adrenergic receptor inducing internalization. P07550. Am2.2-beta2AR cells, FAP receptor internalization, flow cytometry. response, % (test concentration not listed). 340,000 tested, 0.43% active;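 active = response above a set limit, near 3 SD of response in nonfluorescent compounds, cut at about 42% in these data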
Target sequence (P07550 whole entry, looked up): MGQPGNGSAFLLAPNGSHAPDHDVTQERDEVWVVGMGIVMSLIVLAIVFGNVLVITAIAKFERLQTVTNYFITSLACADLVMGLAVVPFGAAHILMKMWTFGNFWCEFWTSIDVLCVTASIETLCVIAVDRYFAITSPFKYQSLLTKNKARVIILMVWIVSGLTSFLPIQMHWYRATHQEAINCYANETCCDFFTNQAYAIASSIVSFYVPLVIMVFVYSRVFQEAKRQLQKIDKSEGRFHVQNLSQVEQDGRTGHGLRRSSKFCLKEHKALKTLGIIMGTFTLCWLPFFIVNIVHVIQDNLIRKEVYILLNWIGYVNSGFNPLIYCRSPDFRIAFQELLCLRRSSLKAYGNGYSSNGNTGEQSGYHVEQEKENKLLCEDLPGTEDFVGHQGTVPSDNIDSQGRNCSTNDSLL
MEKK2wt confirm: raises or lowers MEK5 binding to wildtype human MEKK2, retest | bead flow cytometry, Alexa488-MEK5 binding to MEKK2 WT; actives lie on both sides | shares compounds with MEKK3 PB1 HTS | 5,900 tested, 2.4% active | binding response (% of control), % at 10 µM; in the data active = binding response below about 16% or above about 210%; inactive = in between
MEKK2mut confirm: signal of MEK5 binding to mutant human MEKK2, retest | AID 1893 | 5,900 tested, 2% active | percent response, % at 10 µM | bead flow cytometry, Alexa488-MEK5 binding to MEKK2 mutant | shares compounds with MEKK3 PB1 HTS; in the data active = percent response mostly above about 71%, no sharp cut-off; inactive = mostly below about 38%;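 also: higher means compound restores mutant binding toward wildtype level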
MEKK3 confirm: MEKK3-MEK5 PB1 inhibition, single concentration confirmation. 5,900 tested, 1.8% active. shares compounds with MEKK3 PB1 HTS. binding response (% of control), % at 10 µM. bead flow cytometry, Alexa488-MEK5 binding to MEKK3; active compounds read low;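 active = binding response below 72% of control, or above a set upper limit, though filed actives all read lower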;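 also: 100% = DMSO only wells and 0% = binding blocked by excess unlabeled MEK5; lower values mean stronger disruption of MEK5 binding to MEKK3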
Active calls of the source: *; / = not tested or not shown; [ ] = dose if it differs, or a comment.

SMILES | MEKK2wt PB1 HTS | Dynein cargo inh | MEKK3 PB1 HTS | ATG4B inhibitor | MEKK2mut PB1 HTS | B2AR ag | MEKK2wt confirm | MEKK2mut confirm | MEKK3 confirm
COc1cc2c(cc1OC)/C(=C/C(=O)N1CCOCC1)NC(C)(C)C2 | 105.0 | -0.00191 | 103.0 | -7.0 | 8.0 | / | / | / | /
Cn1c(SCC(=O)NC2CCS(=O)(=O)C2)nc2ccccc21 (stereo unspecified) | / | / | / | 0.4 | / | 3.7 | / | / | /
CCCCC(CC(O)COCCC)c1n[nH]c(=S)n1-c1ccccc1 (stereo unspecified) | 106.0 | 1.72 | 128.0* | 4.3 | -1.0 | 4.8 | 106.0 | 5.0 | 101.0
COc1ccc(C(=O)NCCC2=CCCCC2)cc1 | 107.0 | 0.791 | 131.0* | 7.7 | 1.0 | -4.6 | 100.0 | -9.0 | 97.0
Cc1cc2nnc(SCC(=O)Nc3cc(S(=O)(=O)N4CCOCC4)ccc3Cl)n2c2ccccc12 | 103.0 | 0.3 | 112.0 | -15.9 | 3.0 | 4.7 | / | / | /
Nc1cc(=O)[nH]c(SCC(=O)Nc2cc([N+](=O)[O-])ccc2Cl)n1 | 117.0 | 1.16 | 138.0* | -6.3 | 4.0 | 1.1 | 101.0 | 2.0 | 103.0
O=C(O)c1ccc(/C=N/NC(=O)C(O)(c2ccccc2)c2ccccc2)cc1 | 103.0 | / | 101.0 | 6.9 | 0.0 | 2.6 | / | / | /
COc1cc(/C=C/c2ccc(O)cc2)cc(OC)c1 | 100.0 | / | 102.0 | -24.1 | -1.0 | 2.6 | / | / | /
O=C1c2ccc(Oc3cccc([N+](=O)[O-])c3)cc2C(=O)N1c1ccccn1 | 99.0 | -0.464 | 107.0 | 18.1 | -4.0 | 2.3 | / | / | /
O=C(COC(=O)/C=C/c1cccs1)NC(=O)Cc1ccccc1 | 112.0 | 2.17 | 138.0* | 4.1 | -2.0 | -1.4 | 101.0 | 3.0 | 101.0
CCCCc1ccc(NC(=O)CC(C)C)cc1 | 102.0 | 1.79 | 101.0 | -5.7 | 0.0 | -6.3 | / | / | /
C/C(=N/NC(=O)C(O)(c1ccccc1)c1ccccc1)c1ccc([N+](=O)[O-])o1 | 85.0 | -0.525 | 93.0 | -3.1 | -11.0 | 1.2 | / | / | /
Cc1ccccc1N=Nc1c(C)[nH]n(-c2ccccc2)c1=O | 93.0 | -0.31 | 98.0 | 3.6 | -7.0 | / | / | / | /
CCC1=NN2C(=N)/C(=C\c3ccc(SCc4ccco4)o3)C(=O)N=C2S1 | 106.0 | 0.177 | 106.0 | 16.8 | 0.0 | 0.4 | / | / | /
COc1ccc(-n2cnnc2SCC(=O)Nc2cc(S(=O)(=O)N3CCCCC3)ccc2C)cc1 | 111.0 | 0.35 | 105.0 | -9.4 | 2.0 | 0.7 | / | / | /
S=C(Nc1ccc(Br)cc1)N1CCCC1 | 113.0 | 0.324 | 131.0* | 5.8 | 0.0 | 0.3 | 102.0 | -4.0 | 102.0
CCCCn1c(=O)c(-c2ccccc2)c(O)c2ccccc21 | 129.0 | -0.536 | 131.0* | 1.6 | 5.0 | -7.4 | 104.0 | -4.0 | 100.0
COc1cc(C)ccc1S(=O)(=O)N1CCN(C23CC4CC(CC(C4)C2)C3)CC1 | 111.0 | -0.335 | 100.0 | 2.2 | 5.0 | -1.0 | / | / | /
COc1cc(/C=N/N2C(=O)CSC2=S)ccc1O | 91.0 | 0.274 | 98.0 | 1.4 | -5.0 | -13.1 | / | / | /
Cc1cc(Nc2ncc(Cl)cc2Cl)n(-c2ccccc2)n1 | 108.0 | -1.06 | 139.0* | -3.4 | 1.0 | -6.7 | 110.0 | 6.0 | 104.0
O=C(NC1=NCCS1)c1cc(-c2cccc(Br)c2)nc2ccccc12 | 115.0 | -0.0571 | 148.0* | -15.5 | 11.0 | -4.9 | 110.0 | 7.0 | 100.0
C#CCOCCOCCOCCNc1nc(N2CCN(C(=O)Cn3cc(CCCCN)nn3)CC2)nc(N2CCN(C(=O)Cn3cc(CC(C)O)nn3)CC2)n1 (stereo unspecified) | 102.0 | 0.315 | 91.0 | 8.1 | -2.0 | 4.9 | / | / | /
COc1ccc(OC)c(-c2csc(NC(=O)CSc3ccc([N+](=O)[O-])cc3)n2)c1 | 110.0 | 0.727 | 141.0* | -17.7 | 0.0 | 6.4 | 103.0 | -3.0 | 102.0
COC(=O)NNC(=O)c1ccccc1OC | 100.0 | 2.21 | 101.0 | 0.8 | 2.0 | 0.3 | / | / | /
COc1ccc(S(=O)(=O)N2CCOCC2)cc1NC(=O)C1CCCCN1S(=O)(=O)c1ccccc1 (stereo unspecified) | / | / | / | -15.5 | / | 10.4 | / | / | /
SMILES | MEKK2wt PB1 HTS | Dynein cargo inh | MEKK3 PB1 HTS | ATG4B inhibitor | MEKK2mut PB1 HTS | B2AR ag | MEKK2wt confirm | MEKK2mut confirm | MEKK3 confirm
CCc1ccc2nc(N(CCCN(C)C)C(=O)c3ccc(S(=O)(=O)N4CCCc5ccccc54)cc3)sc2c1 | 188.0* | / | 97.0 | -4.3 | 32.0* | 27.6 | 203.0 | 52.0 | 107.0
Cc1ccc(NC(=O)c2ccccc2)cc1C | / | / | / | -14.5 | / | -5.9 | / | / | /
COc1ccc2sc(N(CCCN(C)C)C(=O)c3nc4ccccc4s3)nc2c1 | 195.0* | 0.129 | 111.0 | 1.0 | 25.0 | -1.0 | 166.0 | 38.0 | 104.0
COCCCN1CN(S(=O)(=O)c2ccc(Cl)cc2)c2nc3ccccc3nc21 | 99.0 | 0.0198 | 97.0 | -5.3 | 10.0 | -9.4 | / | / | /
COc1cccc2sc(N(CCCN(C)C)C(=O)c3ccc(S(=O)(=O)N4CCCc5ccccc54)cc3)nc12 | 187.0* | / | 110.0 | 8.9 | 38.0* | 34.0 | 172.0 | 39.0 | 107.0
Cc1ccc(S(=O)(=O)N2CCOCC2)cc1NC(=O)COC(=O)C1COc2ccccc2O1 (stereo unspecified) | 109.0 | 0.0415 | 144.0* | 0.1 | 0.0 | 1.3 | 101.0 | -2.0 | 98.0

Source: PubChem (several laboratories)
